The term IC50 denotes the concentration that inhibits the measured activity by half. What is called CC50 is the concentration that lowers cell viability or growth by half.

Consider eleven compounds from ChEMBL document CHEMBL1817640, “Synthesis, trypanocidal activity and molecular modeling studies of 2-alkylaminomethylquinoline derivatives” (Eur J Med Chem, 2011).

The structures appear in SMILES notation. Calls of active or inactive are those of the source. No cut-off for these calls is given here.

The subject of data set [1] is Trypanosoma cruzi. In words: Trypanocidal activity against epimastigote form of Trypanosoma cruzi assessed as [3H]thymidine uptake after 72 hrs by liquid scintillation counter. The class given is functional, organism-based. An outline of the steps: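 RA-strain epimastigotes grown in biphasic medium at 26 °C, adjusted to 1.5 × 10⁶/mL. Cultured 72 h with compound at 100, 50, 10, 5, 1 and 0.5 (final). Benznidazole 5–20 as positive control. Growth measured by [³H]thymidine uptake. % inhibition = 100 − (cpm treated/cpm untreated × 100); IC50 estimated from this.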

The test system of data set [2] is Trypanosoma cruzi. The data set can be described thus: Trypanocidal activity against bloodstream trypomastigote form of Trypanosoma cruzi after 24 hrs. The class given is functional, organism-based. In outline: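 Trypomastigotes were taken by cardiac puncture from infected CF1 mice at peak parasitemia (day 15). Blood was diluted in complete RPMI to 1.5 × 10⁶ parasites/mL and seeded in duplicate with compound at 0.5–100 final concentration; benznidazole served as control drug. After 24 h incubation at 4 °C, surviving parasites were counted in a Neubauer chamber.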

In data set [3] the test system is Trypanosoma cruzi. The data set can be described thus: Trypanocidal activity against intracellular amastigotes form of Trypanosoma cruzi expressing beta-galactosidase infected in mouse J774 cells on day 7. The class given is functional, organism-based. Particulars: J774, 168 h. An outline of the steps: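 Host cells infected with β-galactosidase-expressing trypomastigotes at a 10:1 parasite:cell ratio. After 24 h, washed twice with PBS, then compound added at 0.5–100 in phenol-red-free complete RPMI, duplicates. Uninfected and infected controls included. Developed with CPRG (100 final) plus 1% Nonidet P-40 for 4–6 h at 37 °C, read at A570. % inhibition relative to untreated infected cells; IC50 estimated.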

A short description of data set [4]: Cytotoxicity against african green monkey COS7 cells after 24 hrs by MTT assay. The class given is cell-based. Particulars: chlorocebus aethiops, COS-7 cells. On the technique in general: Tetrazolium dyes change colour on reduction, which living cells bring about.
Data set [5] in a line: Selectivity index, ratio of CC50 for african green monkey COS7 cells to IC50 for bloodstream trypomastigote form of Trypanosoma cruzi. It is filed as functional, COS-7. In outline:
(§1)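 SI = CC50 divided by the IC50 against trypomastigotes or amastigotes, respectively.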

Data set [6] can be described thus: Selectivity index, ratio of CC50 for african green monkey COS7 cells to IC50 for intracellular amastigotes form of Trypanosoma cruzi. It is filed as functional, COS-7. In outline:
as §1

Data set [7] relates to Trypanosoma cruzi. The data set can be described thus: Antitrypanosomal activity against bloodstream trypomastigote form of Trypanosoma cruzi RA infected in C3H/HeN mouse assessed as reduction in parasites at 1 mg/kg administered 5 days after infection for 10 consecutive days relative to untreated control. It is filed as functional.
The test system of data set [8] is Trypanosoma cruzi. The data set can be described thus: Antitrypanosomal activity against bloodstream trypomastigote form of Trypanosoma cruzi RA infected in C3H/HeN mouse assessed as decrease in parasitemia at 1 mg/kg administered 5 days after infection for 10 consecutive days measured on day 14 relative to untreated control. It is filed as functional, organism-based. Set-up: dose 1 mg/kg.

`CCOC(=O)c1c(CN2CCCC2)nc2ccc(Cl)cc2c1-c1ccccc1`: the IC50 in the data set on Trypanosoma cruzi [1] was 10 µM; with Trypanosoma cruzi [2], 62.4 µM; in the data set with Trypanosoma cruzi [3] it was 40.3 µM. Also, in data set [4], the CC50 at 24 h was 490 µM. The results for the “Ratio CC50/IC50” value in data set [5] and in data set [6] were 7.8 and 12.1, respectively.

As for `CCOC(=O)c1c(CN2CCN(C)CC2)nc2ccc(Cl)cc2c1-c1ccccc1`, the IC50 came to 11.8 µM in the data set with Trypanosoma cruzi [1], 6.4 µM in the data set on Trypanosoma cruzi [2] and 10.4 µM in the data set on Trypanosoma cruzi [3]. In data set [4], this compound came in with a CC50 at 24 h of 35.9 µM. Also, the “Ratio CC50/IC50” value is on record as 5.6 in data set [5] and 3.5 in data set [6].

Consider `CC(O)CNCc1nc2ccc(Cl)cc2c(-c2ccccc2)c1C(=O)O` (stereo not drawn), for which the concentration for half-maximal inhibition (IC50) with Trypanosoma cruzi [1] came out at 50.4 µM.

Regarding `CCOC(=O)c1c(CN2CCOCC2)nc2ccc(Cl)cc2c1-c1ccccc1`, the IC50 in the data set on Trypanosoma cruzi [1] turned out to be 85.3 µM.

In the case of `CCOC(=O)c1c(CN(C)Cc2ccccc2)nc2ccc(Cl)cc2c1-c1ccccc1`, the IC50 with Trypanosoma cruzi [1] is 9.7 µM; with Trypanosoma cruzi [2] it was 128 µM; in the data set on Trypanosoma cruzi [3], 61 µM. Besides, in data set [4], it took 315 µM to reach half-maximal cytotoxicity (CC50 at 24 h). Besides, the “Ratio CC50/IC50” value in data set [5] was 2.5; in data set [6], 5.2.

Consider `O=C(Cn1ccnc1[N+](=O)[O-])NCc1ccccc1` [BENZNIDAZOLE], for which the results for the IC50 in the data set on Trypanosoma cruzi [1], in the data set on Trypanosoma cruzi [2] and in the data set on Trypanosoma cruzi [3] were 5.8 µM, 34.1 µM and 3.6 µM, respectively. The compound further registered a 50% cytotoxic concentration (CC50) at 24 h in data set [4] of 706 µM. Besides, the “Ratio CC50/IC50” value in data set [5] is given as 20.7; in data set [6], 196.1.

Take `CC(C)NCc1nc2ccc(Cl)cc2c(-c2ccccc2)c1C(=O)O`: the IC50 with Trypanosoma cruzi [1] is 89.6 µM.

`CCOC(=O)c1c(CN(CC)CC)nc2ccc(Cl)cc2c1-c1ccccc1`: the IC50 stood at 11.6 µM with Trypanosoma cruzi [1], 42.6 µM in the data set on Trypanosoma cruzi [2] and 33 µM in the data set on Trypanosoma cruzi [3]. Moreover, in data set [4], the CC50 at 24 h came out at 480 µM. In addition, the “Ratio CC50/IC50” value in data set [5] turned out to be 11.3; in data set [6], 14.5.

With `CC(=O)NCCCCCCNCc1nc2ccc(Cl)cc2c(-c2ccccc2)c1C(=O)O`, the IC50 was 3.4 µM in the data set with Trypanosoma cruzi [1], 3.1 µM in the data set on Trypanosoma cruzi [2] and 12.8 µM with Trypanosoma cruzi [3]. In data set [4], this compound showed a cytotoxic concentration (CC50) at 24 h of 771 µM. Further, the “Ratio CC50/IC50” value in data set [5] was 248.7; in data set [6] it was 60.2. Further, the “fold change (FC)” value in the data set on Trypanosoma cruzi [7] is on record as 3. The result with Trypanosoma cruzi [8] was Active.

For `CCOC(=O)c1c(CN2CCCCC2)nc2ccc(Cl)cc2c1-c1ccccc1`, the IC50 stood at 8.2 µM in the data set on Trypanosoma cruzi [1], 51.3 µM in the data set on Trypanosoma cruzi [2] and 37.9 µM in the data set on Trypanosoma cruzi [3]. The CC50 at 24 h in data set [4] came out at 311 µM. Besides, the “Ratio CC50/IC50” value is given as 6.05 in data set [5] and 8.2 in data set [6].

Consider `CCOC(=O)c1c(CCl)nc2ccc(Cl)cc2c1-c1ccccc1`, for which the half-maximal inhibitory concentration (IC50) in the data set with Trypanosoma cruzi [1] stood at 31.4 µM.
